# Results published in PMC2774482 (Basic & Clinical Pharmacology & Toxicology, 2009).
# Structures can show the parent of a compound that is named as a salt.
# What was measured:
# [1] = test system: Caco-2 cell monolayers; experiment: Bidirectional transepithelial transport across Caco-2 cell monolayers; type: in vitro ADME, human; conditions: for increase of the efflux (B–A): physiological pH 7.4/7.4
# [2] = pKa / ionisation; type: physicochemical; conditions: at both pH 6.8 and 7.4
# [3] = test system: Caco-2 cell monolayers; experiment: Paracellular transport of [^3H]-mannitol across Caco-2 monolayers; type: in vitro ADME, human; conditions: apical to basolateral (A-B), over 3 hr
# Outline: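 Caco-2 TC7 cells (passages 40–55) seeded at 65,000 cells/cm2 on 0.4 µm polycarbonate Transwell inserts and used 20–21 days post-seeding. [3H]-mannitol (0.5 µCi/ml) serves as the paracellular marker for tight-junction integrity. Apical-to-basolateral permeability is followed over 3 hr, with basolateral samples taken at several times and counted by liquid scintillation.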
# [4] = Bidirectional transepithelial transport across Caco-2 cell monolayers; type: in vitro ADME, human; conditions: human, rhodamine 123 5 µM, pH 6.8/7.4, control (no inhibitor)
# [5] = test system: P-gp; experiment: as above; type: in vitro ADME, human; conditions: human, Caco-2, pH 6.8, with cyclosporine A 10 µM, rhodamine 123 5 µM, pH 6.8/7.4, + cyclosporine A 10 µM
# [6] = 1 µM, pH 6.8/7.4, + 10 µM Cyclosporine A
# [7] = 1 µM, pH 7.4/7.4, + 4 µM GF120918
# [8] = 1 µM, pH 7.4/7.4, + 10 µM Cyclosporine A
# [9] = 1 µM, pH 7.4/7.4, no inhibitor, control of GF120918 experiment (Table 2)
# [10] = 10 µM, pH 6.8/7.4, + 10 µM Cyclosporine A
# [11] = 10 µM, pH 6.8/7.4, no inhibitor
# [12] = 10 µM, pH 7.4/7.4, + 10 µM Cyclosporine A
# [13] = 10 µM, pH 7.4/7.4, no inhibitor
# [14] = 50 µM, pH 6.8/7.4, + 10 µM Cyclosporine A
# [15] = 50 µM, pH 6.8/7.4, no inhibitor
# [16] = 50 µM, pH 7.4/7.4, + 10 µM Cyclosporine A
# [17] = 50 µM, pH 7.4/7.4, no inhibitor
# [18] = 100 µM, pH 6.8/7.4, + 10 µM Cyclosporine A
# [19] = 100 µM, pH 6.8/7.4, no inhibitor
# [20] = 100 µM, pH 7.4/7.4, + 10 µM Cyclosporine A
# [21] = 100 µM, pH 7.4/7.4, no inhibitor
# [22] = in the presence of cyclosporine A
smiles,measurement,setting,value
"COc1cccc(C2(O)CCCCC2CN(C)C)c1 (single isomer, unassigned; (+)) [(+)-TMD, (+)-tramadol]",Papp (A – B),[1]; [6],15.6 ± 1.2 (cm/sec.) (10^−6)
same,Papp (B – A),[1]; [6],34.0 ± 0.7 (cm/sec.) (10^−6)
same,Papp (A – B),"[1]; 1 µM, pH 6.8/7.4, no inhibitor",14.1 ± 0.8 (cm/sec.) (10^−6)
same,Papp (B – A),"[1]; 1 µM, pH 6.8/7.4, no inhibitor",31.1 ± 0.8 (cm/sec.) (10^−6)
same,Papp (A – B),[1]; [7],45.8 ± 3.7 (cm/sec.) (10^−6)
same,Papp (B – A),[1]; [7],60.6 ± 2.1 (cm/sec.) (10^−6)
same,Papp (A – B),[1]; [8],26.2 ± 3.4 (cm/sec.) (10^−6)
same,Papp (B – A),[1]; [8],34.6 ± 0.8 (cm/sec.) (10^−6)
same,Papp (A – B),"[1]; 1 µM, pH 7.4/7.4, no inhibitor",28.1 ± 0.5 (cm/sec.) (10^−6)
same,Papp (B – A),"[1]; 1 µM, pH 7.4/7.4, no inhibitor",31.5 ± 1.3 (cm/sec.) (10^−6)
same,Papp (A – B),[1]; [9],42.6 ± 6.2 (cm/sec.) (10^−6)
same,Papp (B – A),[1]; [9],52.3 ± 2.9 (cm/sec.) (10^−6)
same,Papp (A – B),[1]; [10],9.6 ± 1.1 (cm/sec.) (10^−6)
same,Papp (B – A),[1]; [10],28.8 ± 0.6 (cm/sec.) (10^−6)
same,Papp (A – B),[1]; [11],11.0 ± 0.7 (cm/sec.) (10^−6)
same,Papp (B – A),[1]; [11],26.9 ± 0.5 (cm/sec.) (10^−6)
same,Papp (A – B),[1]; [12],30.2 ± 2.1 (cm/sec.) (10^−6)
same,Papp (B – A),[1]; [12],39.4 ± 0.8 (cm/sec.) (10^−6)
same,Papp (A – B),[1]; [13],33.5 ± 1.4 (cm/sec.) (10^−6)
same,Papp (B – A),[1]; [13],38.8 ± 1.6 (cm/sec.) (10^−6)
same,Papp (A – B),[1]; [14],9.3 ± 0.6 (cm/sec.) (10^−6)
same,Papp (B – A),[1]; [14],31.2 ± 0.7 (cm/sec.) (10^−6)
same,Papp (A – B),[1]; [15],10.3 ± 0.5 (cm/sec.) (10^−6)
same,Papp (B – A),[1]; [15],25.6 ± 2.3 (cm/sec.) (10^−6)
same,Papp (A – B),[1]; [16],49.9 ± 2.5 (cm/sec.) (10^−6)
same,Papp (B – A),[1]; [16],69.6 ± 0.7 (cm/sec.) (10^−6)
same,Papp (A – B),[1]; [17],52.5 ± 1.1 (cm/sec.) (10^−6)
same,Papp (B – A),[1]; [17],65.3 ± 1.0 (cm/sec.) (10^−6)
same,Papp (A – B),[1]; [18],21.7 ± 1.9 (cm/sec.) (10^−6)
same,Papp (B – A),[1]; [18],61.7 ± 2.0 (cm/sec.) (10^−6)
same,Papp (A – B),[1]; [19],22.6 ± 1.9 (cm/sec.) (10^−6)
same,Papp (B – A),[1]; [19],60.9 ± 1.3 (cm/sec.) (10^−6)
same,Papp (A – B),[1]; [20],39.1 ± 1.5 (cm/sec.) (10^−6)
same,Papp (B – A),[1]; [20],68.2 ± 0.9 (cm/sec.) (10^−6)
same,Papp (A – B),[1]; [21],41.7 ± 3.6 (cm/sec.) (10^−6)
same,Papp (B – A),[1]; [21],66.9 ± 0.4 (cm/sec.) (10^−6)
same,increase of the efflux (B–A),"[1]; GF120918, 1 µM",17%
same,increase of the efflux (B–A),[1]; [22],up to 10%
"COc1cccc(C2(O)CCCCC2CN(C)C)c1 (single isomer, unassigned; (-)) [(−)-TMD, (−)-tramadol]",Papp (A – B),[1]; [6],18.7 ± 1.1 (cm/sec.) (10^−6)
same,Papp (B – A),[1]; [6],36.0 ± 0.3 (cm/sec.) (10^−6)
same,Papp (A – B),"[1]; 1 µM, pH 6.8/7.4, no inhibitor",16.7 ± 0.5 (cm/sec.) (10^−6)
same,Papp (B – A),"[1]; 1 µM, pH 6.8/7.4, no inhibitor",32.2 ± 0.5 (cm/sec.) (10^−6)
same,Papp (A – B),[1]; [7],44.8 ± 4.0 (cm/sec.) (10^−6)
same,Papp (B – A),[1]; [7],61.3 ± 2.8 (cm/sec.) (10^−6)
same,Papp (A – B),[1]; [8],29.2 ± 1.1 (cm/sec.) (10^−6)
same,Papp (B – A),[1]; [8],34.2 ± 0.8 (cm/sec.) (10^−6)
same,Papp (A – B),"[1]; 1 µM, pH 7.4/7.4, no inhibitor",31.0 ± 1.9 (cm/sec.) (10^−6)
same,Papp (B – A),"[1]; 1 µM, pH 7.4/7.4, no inhibitor",30.8 ± 1.8 (cm/sec.) (10^−6)
same,Papp (A – B),[1]; [9],43.8 ± 5.8 (cm/sec.) (10^−6)
same,Papp (B – A),[1]; [9],51.1 ± 1.9 (cm/sec.) (10^−6)
same,Papp (A – B),[1]; [10],10.2 ± 1.0 (cm/sec.) (10^−6)
same,Papp (B – A),[1]; [10],28.9 ± 0.5 (cm/sec.) (10^−6)
same,Papp (A – B),[1]; [11],11.0 ± 0.5 (cm/sec.) (10^−6)
same,Papp (B – A),[1]; [11],26.9 ± 0.5 (cm/sec.) (10^−6)
same,Papp (A – B),[1]; [12],29.9 ± 1.5 (cm/sec.) (10^−6)
same,Papp (B – A),[1]; [12],39.0 ± 0.6 (cm/sec.) (10^−6)
same,Papp (A – B),[1]; [13],33.5 ± 2.2 (cm/sec.) (10^−6)
same,Papp (B – A),[1]; [13],37.2 ± 0.4 (cm/sec.) (10^−6)
same,Papp (A – B),[1]; [14],9.4 ± 0.6 (cm/sec.) (10^−6)
same,Papp (B – A),[1]; [14],31.2 ± 0.8 (cm/sec.) (10^−6)
same,Papp (A – B),[1]; [15],10.3 ± 0.5 (cm/sec.) (10^−6)
same,Papp (B – A),[1]; [15],25.4 ± 2.3 (cm/sec.) (10^−6)
same,Papp (A – B),[1]; [16],50.9 ± 1.7 (cm/sec.) (10^−6)
same,Papp (B – A),[1]; [16],68.9 ± 0.4 (cm/sec.) (10^−6)
same,Papp (A – B),[1]; [17],52.9 ± 1.0 (cm/sec.) (10^−6)
same,Papp (B – A),[1]; [17],63.4 ± 3.8 (cm/sec.) (10^−6)
same,Papp (A – B),[1]; [18],21.7 ± 2.0 (cm/sec.) (10^−6)
same,Papp (B – A),[1]; [18],62.5 ± 2.0 (cm/sec.) (10^−6)
same,Papp (A – B),[1]; [19],22.4 ± 1.8 (cm/sec.) (10^−6)
same,Papp (B – A),[1]; [19],61.3 ± 1.0 (cm/sec.) (10^−6)
same,Papp (A – B),[1]; [20],37.3 ± 1.0 (cm/sec.) (10^−6)
same,Papp (B – A),[1]; [20],67.7 ± 1.5 (cm/sec.) (10^−6)
same,Papp (A – B),[1]; [21],41.1 ± 2.9 (cm/sec.) (10^−6)
same,Papp (B – A),[1]; [21],64.3 ± 3.4 (cm/sec.) (10^−6)
same,increase of the efflux (B–A),"[1]; GF120918, 1 µM",17%
same,increase of the efflux (B–A),[1]; [22],up to 10%
"COc1cccc(C2(O)CCCCC2CN(C)C)c1 (centres unmarked) [TMD, Tramadol hydrochloride]",ionised (protonated) form,[2],100%
OC[C@@H](O)[C@@H](O)[C@H](O)[C@H](O)CO [[^3H]-mannitol],transport rate,[3],< 1 % per hr
COC(=O)c1ccccc1-c1c2ccc(=N)cc-2oc2cc(N)ccc12 [rhodamine 123],decrease of secretory transport,[1]; in the presence of the P-gp inhibitor cyclosporine A,80%
same,"Papp A→B at 3 h, 5 µM","[4]; Caco-2, pH 6.8, Papp(A–B)",4.8 ± 0.2 ×10⁻⁶ cm/s
same,"Papp B→A at 3 hr, 5 µM","[4]; Caco-2, pH 6.8, Papp(B–A)",6.4 ± 0.7 ×10⁻⁶ cm/s
same,"Papp A→B at 3 h, 5 µM",[5]; Papp(A–B),7.8 ± 0.3 ×10⁻⁶ cm/s
same,"Papp B→A at 3 hr, 5 µM",[5]; Papp(B–A),1.2 ± 0.3 ×10⁻⁶ cm/s
